According to ChEMBL document CHEMBL1152560, “Substituted 2-arylbenzothiazoles as kinase inhibitors: hit-to-lead optimization” (Bioorg Med Chem, 2009):

What was measured:
[1] = molecular target: Angiopoietin-1 receptor (Homo sapiens, UniProt Q02763); assay: Inhibition of TIE2 in human HCT116 cells by cellular phosphorylation assay; type: cell-based, HCT-116
Outline: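 TIE2 autophosphorylation in cells expressing the receptor. Compound was applied, cells were stimulated, then lysed with phosphoprotein levels preserved. Phosphorylation was quantified by sandwich ELISA with a receptor-specific capture antibody and anti-phosphotyrosine antibody, relative to the stimulated high control.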

[2] = Residual activity of S6K at 10 uM by microplate scintillation counting
[3] = molecular target: T1, Tyrosine-protein kinase Tec (Homo sapiens) (UniProt P42680); assay: Residual activity of TEC at 0.1 uM by microplate scintillation counting
T1 sequence (whole entry): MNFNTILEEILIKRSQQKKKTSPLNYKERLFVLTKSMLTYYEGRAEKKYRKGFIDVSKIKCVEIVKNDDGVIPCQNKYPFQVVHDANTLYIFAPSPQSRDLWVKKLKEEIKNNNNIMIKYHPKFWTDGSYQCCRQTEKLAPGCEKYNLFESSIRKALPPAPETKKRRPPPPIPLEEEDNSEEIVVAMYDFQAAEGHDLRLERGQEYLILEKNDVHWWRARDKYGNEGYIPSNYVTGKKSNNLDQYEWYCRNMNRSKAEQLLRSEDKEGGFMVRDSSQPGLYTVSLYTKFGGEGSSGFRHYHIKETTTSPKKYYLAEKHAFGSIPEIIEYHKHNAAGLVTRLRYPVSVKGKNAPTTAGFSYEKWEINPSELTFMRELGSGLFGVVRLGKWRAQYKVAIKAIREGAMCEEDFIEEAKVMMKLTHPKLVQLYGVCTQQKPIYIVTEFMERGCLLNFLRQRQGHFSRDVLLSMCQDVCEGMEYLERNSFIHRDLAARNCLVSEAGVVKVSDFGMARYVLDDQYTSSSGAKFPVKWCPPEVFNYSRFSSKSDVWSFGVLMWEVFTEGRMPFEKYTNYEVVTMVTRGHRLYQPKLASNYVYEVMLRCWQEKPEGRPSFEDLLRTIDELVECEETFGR

[4] = molecular target: T2, Ephrin type-A receptor 3 (Homo sapiens) (UniProt P29320); assay: Residual activity of EPHA3 at 10 uM by microplate scintillation counting
T2 sequence (whole entry): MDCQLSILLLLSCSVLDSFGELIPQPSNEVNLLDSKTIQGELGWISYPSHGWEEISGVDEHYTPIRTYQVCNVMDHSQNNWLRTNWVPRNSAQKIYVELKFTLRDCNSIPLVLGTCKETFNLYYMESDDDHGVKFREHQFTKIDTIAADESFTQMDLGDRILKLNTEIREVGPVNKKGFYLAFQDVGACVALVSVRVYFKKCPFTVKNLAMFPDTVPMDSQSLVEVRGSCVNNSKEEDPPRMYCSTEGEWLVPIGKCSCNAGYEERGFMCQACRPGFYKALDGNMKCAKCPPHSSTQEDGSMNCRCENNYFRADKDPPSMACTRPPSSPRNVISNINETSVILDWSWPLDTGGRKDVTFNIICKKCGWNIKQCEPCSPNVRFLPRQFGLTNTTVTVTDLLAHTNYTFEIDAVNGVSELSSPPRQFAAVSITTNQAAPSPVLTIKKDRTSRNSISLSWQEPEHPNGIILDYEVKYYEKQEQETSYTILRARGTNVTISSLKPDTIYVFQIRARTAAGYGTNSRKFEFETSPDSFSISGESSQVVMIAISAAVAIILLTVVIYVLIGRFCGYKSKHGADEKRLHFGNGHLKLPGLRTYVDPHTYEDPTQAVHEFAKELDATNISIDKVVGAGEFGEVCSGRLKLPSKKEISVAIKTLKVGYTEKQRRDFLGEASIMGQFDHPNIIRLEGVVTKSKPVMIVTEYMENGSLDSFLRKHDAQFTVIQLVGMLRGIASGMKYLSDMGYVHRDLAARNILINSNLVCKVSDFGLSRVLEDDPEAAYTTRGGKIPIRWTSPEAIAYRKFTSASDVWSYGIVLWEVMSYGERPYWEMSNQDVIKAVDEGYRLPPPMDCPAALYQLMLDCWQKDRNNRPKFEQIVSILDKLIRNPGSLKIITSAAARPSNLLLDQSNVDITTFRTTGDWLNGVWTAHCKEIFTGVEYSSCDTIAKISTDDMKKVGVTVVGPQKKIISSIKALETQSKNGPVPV

[5] = molecular target: T2, Ephrin type-A receptor 3 (Homo sapiens); assay: Residual activity of EPHA3 at 0.1 uM by microplate scintillation counting
[6] = molecular target: T3, Inhibitor of nuclear factor kappa-B kinase subunit alpha (Homo sapiens) (UniProt O15111); assay: Residual activity of IKKalpha at 10 uM by microplate scintillation counting
T3 sequence (whole entry): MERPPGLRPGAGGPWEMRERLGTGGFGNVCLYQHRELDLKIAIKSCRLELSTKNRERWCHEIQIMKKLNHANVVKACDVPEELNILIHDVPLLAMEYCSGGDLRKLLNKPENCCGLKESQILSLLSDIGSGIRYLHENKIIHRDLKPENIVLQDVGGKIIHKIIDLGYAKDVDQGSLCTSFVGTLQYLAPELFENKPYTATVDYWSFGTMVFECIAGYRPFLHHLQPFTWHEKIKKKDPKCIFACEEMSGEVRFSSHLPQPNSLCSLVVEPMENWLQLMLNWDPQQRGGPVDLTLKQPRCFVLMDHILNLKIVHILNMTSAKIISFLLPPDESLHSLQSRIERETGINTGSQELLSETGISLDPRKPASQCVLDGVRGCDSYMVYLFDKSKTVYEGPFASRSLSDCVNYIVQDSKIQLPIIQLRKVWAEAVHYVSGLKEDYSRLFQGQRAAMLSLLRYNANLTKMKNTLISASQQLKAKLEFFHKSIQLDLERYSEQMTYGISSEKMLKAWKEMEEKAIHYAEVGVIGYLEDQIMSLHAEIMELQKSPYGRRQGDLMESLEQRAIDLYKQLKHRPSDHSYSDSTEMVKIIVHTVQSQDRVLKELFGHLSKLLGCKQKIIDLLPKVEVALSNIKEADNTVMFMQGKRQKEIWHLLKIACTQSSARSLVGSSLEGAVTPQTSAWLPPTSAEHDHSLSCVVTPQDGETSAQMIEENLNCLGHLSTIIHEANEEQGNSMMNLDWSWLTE

Sequence of Angiopoietin-1 receptor (Q02763 whole entry): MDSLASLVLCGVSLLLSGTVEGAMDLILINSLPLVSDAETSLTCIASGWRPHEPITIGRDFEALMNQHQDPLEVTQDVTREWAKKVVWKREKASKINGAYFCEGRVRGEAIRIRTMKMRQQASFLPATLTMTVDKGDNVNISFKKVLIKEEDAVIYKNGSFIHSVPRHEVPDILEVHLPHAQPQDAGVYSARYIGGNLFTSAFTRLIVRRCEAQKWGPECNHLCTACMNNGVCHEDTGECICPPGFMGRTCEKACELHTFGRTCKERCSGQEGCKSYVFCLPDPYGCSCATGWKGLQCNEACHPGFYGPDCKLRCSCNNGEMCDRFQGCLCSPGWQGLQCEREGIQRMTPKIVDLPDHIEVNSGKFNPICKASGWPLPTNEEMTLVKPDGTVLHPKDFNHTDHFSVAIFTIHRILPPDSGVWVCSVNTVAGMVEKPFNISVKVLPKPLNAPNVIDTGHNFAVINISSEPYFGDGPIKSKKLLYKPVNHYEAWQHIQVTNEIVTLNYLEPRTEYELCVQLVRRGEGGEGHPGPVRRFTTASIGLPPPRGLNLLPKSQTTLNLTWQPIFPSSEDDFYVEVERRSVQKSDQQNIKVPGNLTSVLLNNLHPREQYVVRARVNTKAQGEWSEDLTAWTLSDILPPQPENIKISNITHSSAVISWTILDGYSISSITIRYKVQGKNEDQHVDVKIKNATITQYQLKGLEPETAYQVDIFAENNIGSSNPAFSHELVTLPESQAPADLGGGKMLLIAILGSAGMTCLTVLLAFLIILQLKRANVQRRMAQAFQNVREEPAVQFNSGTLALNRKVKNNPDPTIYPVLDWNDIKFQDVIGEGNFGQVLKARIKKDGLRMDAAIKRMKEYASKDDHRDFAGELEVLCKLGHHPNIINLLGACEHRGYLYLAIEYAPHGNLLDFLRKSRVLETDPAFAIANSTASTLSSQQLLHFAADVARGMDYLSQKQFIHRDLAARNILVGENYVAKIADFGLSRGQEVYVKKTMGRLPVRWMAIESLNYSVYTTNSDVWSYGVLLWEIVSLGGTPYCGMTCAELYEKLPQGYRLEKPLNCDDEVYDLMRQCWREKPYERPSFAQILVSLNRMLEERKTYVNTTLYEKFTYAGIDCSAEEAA

Row | SMILES | EC50 [1] [nM] | residual activity [2] [%] | residual activity [3] [%] | residual activity [4] [%] | residual activity [5] [%] | residual activity [6] [%]
1 | COc1cc2c(Oc3ccc(-c4nc5ccccc5s4)cc3F)ncnc2cc1OCCCN1CCN(C)CC1 | 300 | 36 | 96 | 143 | 106 | 135
2 | COc1cc2c(Oc3ccc(-c4nc5ccccc5s4)cc3)ncnc2cc1OCCCN1CCCC1 | 140 | 37 | 98 | 182 | 104 | 122
3 | COc1cc2c(Oc3ccc(-c4nc5ccccc5s4)cc3)ncnc2cc1OCCCN1CCN(C)CC1 | 540 | 29 | 105 | 236 | 92 | 130
